# From the M2OR odorant receptor database
# Numbering of substitutions follows the chain as printed.
# Key:
# Details in all cases: stereoisomer not certain
# [1] = tested on: T1, O13C8 A19D
# T1 sequence (whole entry): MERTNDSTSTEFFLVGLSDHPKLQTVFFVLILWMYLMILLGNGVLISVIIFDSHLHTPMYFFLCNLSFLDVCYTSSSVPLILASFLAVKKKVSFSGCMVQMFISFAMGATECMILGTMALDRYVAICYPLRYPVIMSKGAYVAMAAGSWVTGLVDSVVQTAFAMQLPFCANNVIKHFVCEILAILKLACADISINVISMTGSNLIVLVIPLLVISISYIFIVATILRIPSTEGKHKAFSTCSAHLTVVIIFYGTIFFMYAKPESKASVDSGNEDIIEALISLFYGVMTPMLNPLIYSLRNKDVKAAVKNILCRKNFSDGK
# Procedure, shortened: (§1)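 Each receptor–molecule pair is labelled responsive or non-responsive (inactive) according to whether the original authors judged the measured signal statistically different from baseline. The data were taken from the main text and supplementary material of published papers and checked for typos and inconsistencies. Assay methods differed by source, with transient luciferase assays in mammalian cell lines being common.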
# [2] = tested on: T2, O13C9 H17L V19G L23H
# T2 sequence (whole entry): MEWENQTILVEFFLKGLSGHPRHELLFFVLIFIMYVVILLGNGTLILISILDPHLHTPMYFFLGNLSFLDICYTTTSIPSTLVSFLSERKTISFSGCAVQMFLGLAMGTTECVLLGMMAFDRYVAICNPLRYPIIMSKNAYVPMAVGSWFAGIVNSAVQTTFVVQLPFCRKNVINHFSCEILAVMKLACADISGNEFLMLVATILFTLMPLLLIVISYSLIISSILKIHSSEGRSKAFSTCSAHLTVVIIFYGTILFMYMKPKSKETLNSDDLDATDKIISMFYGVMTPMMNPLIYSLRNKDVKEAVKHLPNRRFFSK
# Procedure, shortened: as §1
# [3] = tested on: T3, O13C9 Q6H
# T3 sequence (whole entry): T2 sequence (whole entry) with Q6H, L17H, G19V, H23L
# Procedure, shortened: as §1
# [4] = tested on: T4, O13F1 F18S T254M
# T4 sequence (whole entry): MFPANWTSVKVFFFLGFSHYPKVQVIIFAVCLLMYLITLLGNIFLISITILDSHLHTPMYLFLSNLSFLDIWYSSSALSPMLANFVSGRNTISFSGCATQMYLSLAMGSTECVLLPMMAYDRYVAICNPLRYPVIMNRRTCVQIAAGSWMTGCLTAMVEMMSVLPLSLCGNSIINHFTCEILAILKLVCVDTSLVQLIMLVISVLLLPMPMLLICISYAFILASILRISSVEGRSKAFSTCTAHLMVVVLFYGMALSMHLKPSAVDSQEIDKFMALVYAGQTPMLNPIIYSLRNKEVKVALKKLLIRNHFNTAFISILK
# Procedure, shortened: as §1
# [5] = tested on: T5, O13F1 F18S
# T5 sequence (whole entry): T4 sequence (whole entry) with M254T
# Procedure, shortened: as §1
# [6] = tested on: T6, O13G1 K46I M146L
# T6 sequence (whole entry): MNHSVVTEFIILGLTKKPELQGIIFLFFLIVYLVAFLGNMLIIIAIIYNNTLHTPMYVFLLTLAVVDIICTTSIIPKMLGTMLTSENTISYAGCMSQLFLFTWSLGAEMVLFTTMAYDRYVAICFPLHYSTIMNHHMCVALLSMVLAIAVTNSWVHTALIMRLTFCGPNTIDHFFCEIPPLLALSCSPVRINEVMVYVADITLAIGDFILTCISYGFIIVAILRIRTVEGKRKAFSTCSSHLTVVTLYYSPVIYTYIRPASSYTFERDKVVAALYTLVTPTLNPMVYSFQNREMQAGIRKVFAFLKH
# Procedure, shortened: as §1
# [7] = tested on: T7, O13G1
# T7 sequence (whole entry): T6 sequence (whole entry) with I46K, I132V, L146M
# Procedure, shortened: as §1
# [8] = tested on: T8, O13H1 Y266S
# T8 sequence (whole entry): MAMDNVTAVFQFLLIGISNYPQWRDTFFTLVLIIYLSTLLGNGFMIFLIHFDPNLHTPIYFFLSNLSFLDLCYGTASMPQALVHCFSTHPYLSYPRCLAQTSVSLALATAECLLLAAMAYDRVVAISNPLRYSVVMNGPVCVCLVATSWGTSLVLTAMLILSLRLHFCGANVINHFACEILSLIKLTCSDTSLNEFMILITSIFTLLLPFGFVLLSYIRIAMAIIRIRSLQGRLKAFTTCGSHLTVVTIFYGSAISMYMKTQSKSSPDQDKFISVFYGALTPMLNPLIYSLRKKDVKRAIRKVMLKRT
# Procedure, shortened: as §1
# [9] = tested on: T9, O13J1
# T9 sequence (whole entry): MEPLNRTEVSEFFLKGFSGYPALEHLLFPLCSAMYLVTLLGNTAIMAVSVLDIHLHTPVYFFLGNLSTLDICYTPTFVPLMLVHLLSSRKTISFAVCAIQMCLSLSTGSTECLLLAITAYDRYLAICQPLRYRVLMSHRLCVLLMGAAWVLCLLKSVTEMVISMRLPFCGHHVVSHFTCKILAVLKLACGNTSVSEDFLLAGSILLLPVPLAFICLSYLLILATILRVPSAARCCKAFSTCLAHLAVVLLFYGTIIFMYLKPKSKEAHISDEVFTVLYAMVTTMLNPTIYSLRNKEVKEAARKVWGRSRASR
# Procedure, shortened: as §1
# [10] = tested on: T10, O14A2 I133V
# T10 sequence (whole entry): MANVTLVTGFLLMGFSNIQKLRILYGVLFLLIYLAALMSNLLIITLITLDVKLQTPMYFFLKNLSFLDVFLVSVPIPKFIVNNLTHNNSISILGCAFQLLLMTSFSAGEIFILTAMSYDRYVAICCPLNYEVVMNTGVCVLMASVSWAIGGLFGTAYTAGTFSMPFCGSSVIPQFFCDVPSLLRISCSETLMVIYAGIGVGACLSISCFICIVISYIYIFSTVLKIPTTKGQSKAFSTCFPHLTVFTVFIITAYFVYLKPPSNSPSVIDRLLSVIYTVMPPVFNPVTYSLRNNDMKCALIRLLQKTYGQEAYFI
# Procedure, shortened: as §1
# [11] = tested on: T11, O14CZ
# T11 sequence (whole entry): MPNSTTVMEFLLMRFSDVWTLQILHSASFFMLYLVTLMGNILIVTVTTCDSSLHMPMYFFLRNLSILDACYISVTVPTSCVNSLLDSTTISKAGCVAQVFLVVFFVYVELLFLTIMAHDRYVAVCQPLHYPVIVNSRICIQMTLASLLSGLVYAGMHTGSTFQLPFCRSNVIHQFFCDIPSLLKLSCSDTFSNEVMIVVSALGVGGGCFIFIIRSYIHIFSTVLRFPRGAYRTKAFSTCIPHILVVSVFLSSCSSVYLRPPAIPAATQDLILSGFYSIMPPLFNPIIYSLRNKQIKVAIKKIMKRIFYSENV
# Procedure, shortened: as §1
# [12] = tested on: T12, O14I1 V36A D50N Y216C
# T12 sequence (whole entry): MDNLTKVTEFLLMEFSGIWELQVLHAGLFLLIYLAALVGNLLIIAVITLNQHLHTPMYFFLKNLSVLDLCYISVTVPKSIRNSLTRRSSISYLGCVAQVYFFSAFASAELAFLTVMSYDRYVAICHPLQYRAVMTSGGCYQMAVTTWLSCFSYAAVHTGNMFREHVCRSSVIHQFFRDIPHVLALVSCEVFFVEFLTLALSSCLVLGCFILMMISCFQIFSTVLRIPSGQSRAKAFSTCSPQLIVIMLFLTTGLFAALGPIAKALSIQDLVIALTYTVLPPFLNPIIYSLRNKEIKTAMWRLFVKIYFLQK
# Procedure, shortened: as §1
# [13] = tested on: T13, O14J1 N3Y
# T13 sequence (whole entry): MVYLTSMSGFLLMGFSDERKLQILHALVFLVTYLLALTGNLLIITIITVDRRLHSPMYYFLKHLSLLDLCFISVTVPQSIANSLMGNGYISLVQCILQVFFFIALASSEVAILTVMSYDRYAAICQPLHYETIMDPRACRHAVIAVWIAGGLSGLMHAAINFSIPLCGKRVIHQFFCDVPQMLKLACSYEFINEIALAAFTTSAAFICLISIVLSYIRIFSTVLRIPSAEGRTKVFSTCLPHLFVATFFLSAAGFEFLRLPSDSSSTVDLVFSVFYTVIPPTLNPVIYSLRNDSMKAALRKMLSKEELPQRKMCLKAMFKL
# Procedure, shortened: as §1
# [14] = tested on: T14, O14K1 D119Y
# T14 sequence (whole entry): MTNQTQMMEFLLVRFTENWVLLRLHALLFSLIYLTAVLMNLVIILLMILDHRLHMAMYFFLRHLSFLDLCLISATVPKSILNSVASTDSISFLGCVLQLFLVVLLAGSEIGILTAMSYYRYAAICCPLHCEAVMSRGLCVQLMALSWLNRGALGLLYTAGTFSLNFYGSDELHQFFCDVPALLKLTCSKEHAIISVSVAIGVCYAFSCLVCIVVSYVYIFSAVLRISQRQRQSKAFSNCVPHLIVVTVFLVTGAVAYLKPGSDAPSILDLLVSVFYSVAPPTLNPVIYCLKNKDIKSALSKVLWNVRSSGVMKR
# Procedure, shortened: as §1
# [15] = tested on: T15, O2A25
# T15 sequence (whole entry): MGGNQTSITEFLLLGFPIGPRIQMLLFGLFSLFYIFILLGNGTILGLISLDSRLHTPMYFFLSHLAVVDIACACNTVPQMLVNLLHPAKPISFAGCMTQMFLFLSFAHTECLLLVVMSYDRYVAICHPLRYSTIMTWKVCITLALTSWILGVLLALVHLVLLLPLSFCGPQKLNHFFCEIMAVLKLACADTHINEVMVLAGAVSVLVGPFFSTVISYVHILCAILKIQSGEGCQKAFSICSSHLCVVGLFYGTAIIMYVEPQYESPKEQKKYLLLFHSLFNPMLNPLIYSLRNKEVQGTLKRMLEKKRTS
# Procedure, shortened: as §1
# [16] = tested on: T16, O2AE1
# T16 sequence (whole entry): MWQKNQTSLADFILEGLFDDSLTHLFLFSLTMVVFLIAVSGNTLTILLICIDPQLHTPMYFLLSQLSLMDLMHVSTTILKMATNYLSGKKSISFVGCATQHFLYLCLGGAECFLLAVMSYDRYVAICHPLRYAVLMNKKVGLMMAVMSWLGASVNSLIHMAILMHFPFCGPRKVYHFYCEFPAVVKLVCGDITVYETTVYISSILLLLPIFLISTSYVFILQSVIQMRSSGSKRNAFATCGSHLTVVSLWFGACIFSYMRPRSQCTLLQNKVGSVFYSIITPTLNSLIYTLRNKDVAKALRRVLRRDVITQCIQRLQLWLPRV
# Procedure, shortened: as §1
# [17] = tested on: T17, O2AJ1
# T17 sequence (whole entry): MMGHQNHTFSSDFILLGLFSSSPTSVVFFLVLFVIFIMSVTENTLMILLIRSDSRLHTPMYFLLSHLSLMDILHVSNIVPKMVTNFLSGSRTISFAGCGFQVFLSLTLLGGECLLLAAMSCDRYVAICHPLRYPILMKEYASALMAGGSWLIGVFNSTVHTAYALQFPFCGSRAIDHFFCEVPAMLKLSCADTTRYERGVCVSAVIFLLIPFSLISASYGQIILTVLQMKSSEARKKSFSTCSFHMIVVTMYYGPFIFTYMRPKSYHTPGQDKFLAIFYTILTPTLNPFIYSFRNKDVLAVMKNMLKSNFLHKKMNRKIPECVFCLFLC
# Procedure, shortened: as §1
# [18] = tested on: T18, O2AK2 S99N
# T18 sequence (whole entry): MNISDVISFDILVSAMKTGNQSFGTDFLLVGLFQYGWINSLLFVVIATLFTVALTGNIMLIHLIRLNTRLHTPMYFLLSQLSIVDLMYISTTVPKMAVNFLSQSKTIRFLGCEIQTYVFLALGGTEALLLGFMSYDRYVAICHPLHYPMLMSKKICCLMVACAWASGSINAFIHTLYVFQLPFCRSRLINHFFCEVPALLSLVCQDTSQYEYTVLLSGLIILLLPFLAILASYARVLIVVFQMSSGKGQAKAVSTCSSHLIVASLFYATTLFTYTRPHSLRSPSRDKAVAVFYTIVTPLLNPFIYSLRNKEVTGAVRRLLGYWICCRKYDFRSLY
# Procedure, shortened: as §1
# [19] = tested on: T19, O1440
# T19 sequence (whole entry): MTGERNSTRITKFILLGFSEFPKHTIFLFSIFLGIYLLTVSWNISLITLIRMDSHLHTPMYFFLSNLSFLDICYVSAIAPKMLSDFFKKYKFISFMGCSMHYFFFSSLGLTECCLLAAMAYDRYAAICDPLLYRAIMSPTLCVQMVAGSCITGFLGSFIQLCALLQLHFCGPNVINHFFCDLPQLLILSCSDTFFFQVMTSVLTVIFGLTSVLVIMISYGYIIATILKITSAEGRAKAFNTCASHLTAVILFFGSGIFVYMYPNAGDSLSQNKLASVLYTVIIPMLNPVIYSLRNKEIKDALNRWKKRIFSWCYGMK
# Procedure, shortened: as §1
# [20] = tested on: T20, O1440; remark: listed apart in the source
# T20 sequence (whole entry): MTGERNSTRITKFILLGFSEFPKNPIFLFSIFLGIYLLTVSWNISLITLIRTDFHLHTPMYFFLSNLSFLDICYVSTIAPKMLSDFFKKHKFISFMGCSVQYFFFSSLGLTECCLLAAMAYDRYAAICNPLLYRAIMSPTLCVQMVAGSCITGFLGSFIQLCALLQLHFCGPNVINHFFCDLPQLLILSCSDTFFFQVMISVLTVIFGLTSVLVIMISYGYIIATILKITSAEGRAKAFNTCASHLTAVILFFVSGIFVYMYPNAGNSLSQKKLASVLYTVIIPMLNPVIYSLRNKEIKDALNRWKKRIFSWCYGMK
# Procedure, shortened: as §1
# 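Note: active if original authors judged signal statistically different from baseline.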
SMILES,odorant receptor agonist call [1],odorant receptor agonist call [2],odorant receptor agonist call [3],odorant receptor agonist call [4],odorant receptor agonist call [5],odorant receptor agonist call [6],odorant receptor agonist call [7],odorant receptor agonist call [8],odorant receptor agonist call [9],odorant receptor agonist call [10],odorant receptor agonist call [11],odorant receptor agonist call [12],odorant receptor agonist call [13],odorant receptor agonist call [14],odorant receptor agonist call [15],odorant receptor agonist call [16],odorant receptor agonist call [17],odorant receptor agonist call [18],odorant receptor agonist call [19],odorant receptor agonist call [20]
CCC1OC(C)=C(O)C1=O (stereo not given),inactive,inactive,inactive,inactive,inactive,inactive,inactive,inactive,inactive,inactive,inactive,inactive,inactive,inactive,inactive,inactive,inactive,inactive,–,–
CC1CCCCCCCCCCCC(=O)C1 (stereo not given),–,–,–,–,–,–,–,–,–,–,–,–,–,–,–,–,–,–,active,active
O=C1C=CCCCCCCCCCCCCO1,–,–,–,–,–,–,–,–,–,–,–,–,–,–,–,–,–,–,active,active
CCC1OC(=O)C(O)=C1C (stereo not given),inactive,inactive,inactive,inactive,inactive,inactive,inactive,inactive,inactive,inactive,inactive,inactive,inactive,inactive,inactive,inactive,inactive,inactive,–,–
